Activity calls are given as the source filed them. No cut-off for these calls is given here.
How the values were obtained:
cells = format: ADME, cell-based; conditions: Homo sapiens, WS1, 48 h
[1] = test system: Mycobacterium tuberculosis; assay: Anti-tubercular activity against Mycobacterium tuberculosis H37Rv expressing LuxABCDE assessed as relative luminescence by measuring ratio of RLU (test compound)/RLU(no compound) at 5 uM by luminescence based assay; format: functional
[2] = test system: Mycobacterium tuberculosis; assay: Anti-tubercular activity against Mycobacterium tuberculosis H37Rv expressing LuxABCDE assessed as relative luminescence by measuring ratio of RLU (test compound)/RLU(no compound) at 10 uM by luminescence based assay; format: functional
[3] = test system: Mycobacterium tuberculosis; assay: Anti-tubercular activity against Mycobacterium tuberculosis H37Rv expressing LuxABCDE assessed as relative luminescence by measuring ratio of RLU (test compound)/RLU(no compound) at 20 uM by luminescence based assay; format: functional
[4] = test system: Mycobacterium tuberculosis; assay: Anti-tubercular activity against Mycobacterium tuberculosis H37Rv expressing LuxABCDE assessed as luminescence signal at 1.3 uM by luminescence based assay relative to untreated control; format: functional
[5] = test system: Mycobacterium tuberculosis; assay: Anti-tubercular activity against Mycobacterium tuberculosis H37Rv expressing LuxABCDE assessed as luminescence signal at 2.5 uM by luminescence based assay relative to untreated control; format: functional
[6] = test system: Mycobacterium tuberculosis; assay: Anti-tubercular activity against Mycobacterium tuberculosis H37Rv expressing LuxABCDE assessed as relative luminescence by measuring ratio of RLU (test compound)/RLU(no compound) at 1.25 uM by luminescence based assay; format: functional
[7] = test system: Mycobacterium tuberculosis; assay: Anti-tubercular activity against Mycobacterium tuberculosis H37Rv expressing LuxABCDE assessed as relative luminescence by measuring ratio of RLU (test compound)/RLU(no compound) at 2.5 uM by luminescence based assay; format: functional
[8] = test system: Mycobacterium tuberculosis; assay: Anti-tubercular activity against Mycobacterium tuberculosis H37Rv expressing LuxABCDE assessed as relative luminescence by measuring ratio of RLU (test compound)/RLU(no compound) at 0.625 uM by luminescence based assay; format: functional, organism-based
[9] = test system: Mycobacterium tuberculosis; assay: Anti-tubercular activity against Mycobacterium tuberculosis H37Rv expressing LuxABCDE assessed as reduction in microbial growth by luminescence based assay; format: functional
Outline: (§1)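 Growth inhibition was assessed by two assays. […] Values are the mean of 3 biological replicates with standard deviation.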

[10] = test system: Mycobacterium tuberculosis; assay: Anti-tubercular activity against Mycobacterium tuberculosis H37Rv expressing LuxABCDE assessed as reduction in microbial growth at 5 uM by luminescence based assay relative to control; format: functional; conditions: read-out: GI
Outline: as §1

[11] = test system: Mycobacterium tuberculosis; assay: Anti-tubercular activity against Mycobacterium tuberculosis H37Rv expressing LuxABCDE assessed as reduction in microbial growth at 20 uM by luminescence based assay relative to control; format: functional; conditions: read-out: GI
Outline: as §1
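Throughout, for IC50: cell viability loss read out with alamar blue dye, IC50 being the concentration cutting viability by half.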

| Structure (SMILES) | IC50 (cells) [µM] | Ratio [1] | Ratio [2] | Ratio [3] | Activity [4] [%] | Activity [5] [%] | Ratio [6] | Ratio [7] | Activity [8] | MIC90 [9] [µM] | inhibition of growth at 5 µM [10] [%] | inhibition of growth at 20 µM [11] [%] |
| --- | --- | --- | --- | --- | --- | --- | --- | --- | --- | --- | --- | --- |
| C#Cc1cccc(Nc2c(C#N)cnc3cc(OC)c(OC)cc23)c1 | > 100 | 1.08 | 1.03 | 0.98 | >95 | >95 | – | – | – | – | – | – |
| COc1ccc2ncnc(Nc3ccc(OCc4ccccc4)cc3)c2c1 | > 100 | 0.89 | 0.83 | 0.62 | – | – | 1.04 | 1.07 | inactive | – | – | – |
| COc1cc2nccc(Nc3ccc(NC(C)=O)cc3)c2cc1OC | 9.7 | 1.11 | 1.07 | 1.02 | – | – | 1.21 | 1.1 | – | – | – | – |
| COc1cc2ncnc(Nc3ccc(F)c(Cl)c3)c2cc1OCCCN1CCOCC1 | – | – | – | – | – | – | – | – | inactive | – | – | – |
| COc1ccc2c(Nc3ccc(OCc4ccccc4)cc3)ncnc2c1 | > 100 | 0.99 | 0.87 | 0.64 | – | – | 1.05 | 1.12 | inactive | – | – | – |
| C#Cc1cccc(Nc2ccnc3cc(OCCOC)c(OCCOC)cc23)c1 | > 100 | 0.88 | 0.79 | 0.58 | >95 | >95 | – | – | – | – | – | – |
| Oc1ccc2ncnc(Nc3ccc(OCc4ccc(F)cc4)cc3)c2c1 | > 100 | 0.64 | 0.44 | 0.32 | – | – | 0.86 | 0.76 | inactive | – | – | – |
| COc1cc2ncnc(Nc3ccc(OCc4cccc(F)c4)c(Cl)c3)c2cc1OC | 1.1 | 0.92 | 0.74 | 0.8 | >95 | >95 | – | – | – | – | – | – |
| COc1cc(Nc2ccnc3ccc(C(F)(F)F)cc23)cc(OC)c1OC | > 100 | 1.23 | 1.14 | 1.21 | >95 | >95 | – | – | – | – | – | – |
| Oc1cc2ncnc(Nc3ccc(OCc4ccc(F)cc4)cc3)c2cc1O | > 100 | 1 | 0.89 | 0.76 | – | – | 1.04 | 1.14 | inactive | – | – | – |
| CS(=O)(=O)CCNCc1ccc(-c2ccc3ncnc(Nc4ccc(OCc5cccc(F)c5)c(Cl)c4)c3c2)o1 [LAPATINIB] | 13 | 0.74 | 0.17 | 0.08 | – | – | 0.99 | 0.9 | inactive | – | – | – |
| Oc1ccc2ncnc(Nc3ccc(OCc4cccc(F)c4)cc3)c2c1 | 12 | 0.49 | 0.39 | 0.25 | – | – | 0.76 | 0.64 | inactive | – | – | – |
| COc1cc2ncc(C#N)c(Nc3cc(OC)c(OC)c(OC)c3)c2cc1OC | > 100 | 1.03 | 1.01 | 0.97 | >95 | >95 | – | – | – | – | – | – |
| COc1cc2nccc(Nc3ccc(OCc4ccc(C)cc4)cc3)c2cc1OC | 5.4 | 0.1 | 0.08 | 0.09 | – | – | 0.43 | 0.17 | – | 0.63 to 1.25 | 98 | 98 |
| Oc1ccc2c(Nc3ccc(OCc4ccc(F)cc4)cc3)ncnc2c1 | > 100 | 0.9 | 0.89 | 0.83 | – | – | 0.94 | 1.01 | inactive | – | – | – |
| C#Cc1cccc(Nc2ncnc3cc(OC)c(OC)cc23)c1 | > 100 | 0.93 | 0.83 | 0.69 | >95 | >95 | – | – | – | – | – | – |
| COc1cc2nccc(Nc3cc(OC)c(OC)c(OC)c3)c2cc1OC | > 100 | 1.26 | 1.11 | 1.06 | >95 | >95 | – | – | – | – | – | – |
| COc1ccc2c(Nc3ccc(NC(=O)c4ccc(C)cc4)c(O)c3)ccnc2c1 | 4.7 | 1.09 | 1.11 | 0.96 | – | – | 1.13 | 1.11 | – | – | – | – |
| COc1cc(Nc2ccnc3ccc(Br)cc23)cc(OC)c1OC | > 100 | 1.35 | 1.41 | 1.28 | >95 | >95 | – | – | – | – | – | – |

| Structure (SMILES) | IC50 (cells) [µM] | Ratio [1] | Ratio [2] | Ratio [3] | Activity [4] [%] | Activity [5] [%] | Ratio [6] | Ratio [7] | Activity [8] | MIC90 [9] [µM] | inhibition of growth at 5 µM [10] [%] | inhibition of growth at 20 µM [11] [%] |
| --- | --- | --- | --- | --- | --- | --- | --- | --- | --- | --- | --- | --- |
| Oc1ccc2ncnc(Nc3ccc(OCc4ccccc4F)cc3)c2c1 | 28 | 0.63 | 0.46 | 0.28 | – | – | 0.89 | 0.82 | inactive | – | – | – |
| COc1cc2ncnc(Nc3cccc(Br)c3)c2cc1OC | 3.9 | 0.98 | 0.71 | 0.65 | >95 | >95 | – | – | – | – | – | – |
| Oc1ccc2c(Nc3ccc(OCc4ccccc4)cc3)ncnc2c1 | > 100 | 0.89 | 0.88 | 0.89 | – | – | 0.9 | 0.9 | inactive | – | – | – |
| COc1cc(Nc2ncnc3ccc(C(F)(F)F)cc23)cc(OC)c1OC | > 100 | 1.25 | 1.12 | 1.06 | >95 | >95 | – | – | – | – | – | – |
| COc1cc2ncnc(Nc3cc(OC)c(OC)c(OC)c3)c2cc1OC | > 100 | 1.03 | 1.01 | 0.94 | >95 | >95 | – | – | – | – | – | – |
| COc1ccc2nccc(Nc3ccc(NC(=O)c4ccc(C)cc4)c(O)c3)c2c1 | 10 | 1.14 | 1.28 | 0.95 | – | – | 1.11 | 1.17 | – | – | – | – |
| C#Cc1cccc(Nc2ccnc3cc(OC)c(OC)cc23)c1 | > 100 | 1.02 | 0.89 | 0.67 | >95 | >95 | – | – | – | – | – | – |
| COc1cc2nccc(Nc3ccc(NC(=O)c4ccc(C(C)(C)C)cc4)c(O)c3)c2cc1OC | 2.6 | 1.06 | 0.72 | 0.25 | – | – | 1.1 | 1.12 | – | – | – | – |
| C#Cc1cccc(Nc2ncnc3cc(OCCOC)c(OCCOC)cc23)c1 | – | – | – | – | – | – | – | – | inactive | – | – | – |
| COCCOc1cc2ncnc(Nc3cc(OC)c(OC)c(OC)c3)c2cc1OCCOC | > 100 | 1.02 | 0.96 | 0.87 | >95 | >95 | – | – | – | – | – | – |
| COc1cc2ncnc(Nc3ccc(OCc4ccccc4)cc3)c2cc1OC | > 100 | 0.83 | 0.77 | 0.6 | – | – | 1.04 | 1.04 | inactive | – | – | – |
| COc1cc2nccc(Nc3cccc(Br)c3)c2cc1OC | 9.6 | 1.03 | 0.9 | 0.6 | >95 | >95 | – | – | – | – | – | – |
| Oc1cc2ncnc(Nc3ccc(OCc4ccccc4)cc3)c2cc1O | 8.8 | 0.91 | 0.76 | 0.69 | – | – | 0.95 | 0.93 | inactive | – | – | – |
| COc1cc2ncc(C#N)c(Nc3cccc(Br)c3)c2cc1OC | 11 | 0.88 | 0.56 | 0.37 | >95 | >95 | – | – | – | – | – | – |
| Oc1ccc2nccc(Nc3ccc(OCc4ccccc4)cc3)c2c1 | 2.5 | 0.66 | 0.42 | 0.37 | – | – | 0.95 | 0.86 | inactive | – | – | – |
| COc1cc2nccc(Nc3ccc(OCc4cccc(F)c4)c(Cl)c3)c2cc1OC | 11 | 0.78 | 0.22 | 0.1 | >95 | >95 | – | – | – | – | – | – |
| Oc1ccc2ncnc(Nc3ccc(OCc4ccccc4)cc3)c2c1 | 26 | 0.96 | 0.9 | 0.8 | – | – | 0.95 | 0.94 | inactive | – | – | – |
| COc1cc2nccc(Nc3ccc(NC(=O)c4ccc(C)cc4)c(O)c3)c2cc1OC | 16 | 1.13 | 1.05 | 0.45 | – | – | 1.14 | 1.09 | – | – | – | – |

From ChEMBL document CHEMBL4385662, “Anti-tubercular activity of novel 4-anilinoquinolines and 4-anilinoquinazolines” (Bioorg Med Chem Lett, 2019)
